An excerpt weighted towards active compounds, which were near 4% of everything screened.
SIRT5 block = sirtuin-5 (human) deacylase inhibition; inhibition, % at 15 µM; actives 1.1% (n = 330,000); Purified SirT5, succinyl-peptide AMC, trypsin-coupled fluorescence; Q9NXA8; in the data active = inhibition above about 15%
Statin myotox sup = suppression of simvastatin myotoxicity | C2C12 myotubes + simvastatin, ATP luminescence, 48 h; scaled: DMSO 0, geranylgeraniol control 100 | rescue of ATP level, % at 7.49 µM | actives 0.78% (n = 330,000) | AID 602340;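 active = mean ATP rescue above about 67%, or every replicate alone reaching that limit, limit read from the data, passing the limit was not always enough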;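 also: myotubes were challenged with 10 µM simvastatin during compound exposure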
E-sel inducer = induces E-selectin expression in human endothelial cells | P16581 | HUVEC E-selectin immunofluorescence imaging; normalized: neutral wells 0, TNF-alpha wells 100 | activation, % at 7.58 µM | actives 0.37% (n = 260,000) | AID 686992;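 active = mean E-selectin-positive cell signal at least 10% of the positive control, reached in at least 60% of replicates, without over 20% cell loss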
Target sequence (P16581 whole entry, looked up): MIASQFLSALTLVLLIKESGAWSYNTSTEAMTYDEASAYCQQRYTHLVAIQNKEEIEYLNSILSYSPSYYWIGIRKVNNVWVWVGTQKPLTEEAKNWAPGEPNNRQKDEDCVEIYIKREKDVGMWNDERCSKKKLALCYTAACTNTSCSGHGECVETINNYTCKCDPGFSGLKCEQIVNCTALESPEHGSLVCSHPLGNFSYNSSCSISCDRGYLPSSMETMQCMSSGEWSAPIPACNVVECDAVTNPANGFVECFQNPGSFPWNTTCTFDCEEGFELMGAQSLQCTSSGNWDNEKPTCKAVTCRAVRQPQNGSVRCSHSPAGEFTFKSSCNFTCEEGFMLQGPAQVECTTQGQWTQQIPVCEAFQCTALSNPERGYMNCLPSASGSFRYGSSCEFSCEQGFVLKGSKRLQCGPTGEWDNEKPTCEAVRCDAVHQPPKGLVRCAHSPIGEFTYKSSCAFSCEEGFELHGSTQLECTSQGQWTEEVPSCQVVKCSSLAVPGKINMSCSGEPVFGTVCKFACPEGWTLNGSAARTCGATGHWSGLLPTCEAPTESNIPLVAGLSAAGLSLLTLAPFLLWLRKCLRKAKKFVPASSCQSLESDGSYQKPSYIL
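Material: HUVEC primary endothelial cells; Amount: 3,000 cells per well; Dosing: single concentration; Medium: EGM-2 growth medium on 0.1% gelatin-coated wells; Read-out basis: percent E-selectin-positive cells; Signal: immunofluorescence imaging; Control set: TNF-alpha, DMSO.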
FGF22 binding = binders of recombinant human FGF22 by thermal shift. Q9HCT0. SYPRO orange fluorescence; percent of sucrose octasulfate shift, DMSO zero. activity (Tm shift, normalised), % at 9.99 µM. actives 1.5% (n = 340,000);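 active = mean Tm shift, scaled 0 neutral to 100 positive control, at about 1.3% or above, every replicate too, limit read from the data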
FN deposition inh = fibronectin deposition inhibition | inhibition, % at 12.6 µM | actives 0.086% (n = 350,000) | AID 743247 | AH1F fibroblasts, Alexa488-fibronectin deposition fluorescence, overnight;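 active = mean inhibition across replicates of 30% or more, regardless of how many single replicates reach that level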;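 also: positive control wells lacked labelled fibronectin entirely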
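Test system: AH1F fibroblast monolayer depositing Alexa488-labelled fibronectin into matrix. Input: 10000 cells per well. Technique: fluorescence, ex 485 nm, em 525 nm. Buffer or medium: DMEM plus 2% serum, read in PBS. Timing: 1 h cell adhesion before compound, then overnight fibronectin incubation. Compound: single dose, pinned. Read-out basis: inhibition from reduced deposited-fibronectin fluorescence.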
rRNA inh HTS = inhibitors of bacterial rRNA selective over humanized ribosomes | actives 1.6% (n = 350,000) | GFP signal change (wild-type ribosome), % (test concentration not listed) | E. coli WT GFP vs humanized-ribosome RFP mutants, fluorescence, 24 h; stronger effect = lower value; DMSO median 0, no signal -100 | AID 720706;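 active = significant combined selectivity score with lowered wild-type GFP, culture density cut under 30%, mutant RFP and density less affected; inactive = any of these conditions unmet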
An asterisk follows results filed as active; · = no result given; ! = not confirmed by another sample.

SMILES	SIRT5 block	Statin myotox sup	E-sel inducer	FGF22 binding	FN deposition inh	rRNA inh HTS
O=C(O)c1ccc(Cl)nc1	0	-1	·	43*	-14	5
COC(=O)[C@@H]1[C@@H](CO)[C@@H]2Cn3c(ccc(-c4cncnc4)c3=O)[C@H]1N2S(=O)(=O)c1ccccc1C	-41	9	0	0	·	3
COC(=O)[C@H]1[C@H](CO)[C@H]2Cn3c(ccc(-c4ccccc4)c3=O)[C@@H]1N2S(=O)(=O)c1ccccc1C	-14	13	0	0	·	-6
CCn1c(C)cc(/C=C2\C(=O)NC(=O)N(c3ccccc3C)C2=O)c1C	-1	·	·	0	7	12
Cc1ccc(OP(=O)(Nc2cccc(C)c2)Oc2ccc(C)cc2)cc1	-2	17	0	0	2	3
CC1(C)N(O)C2CCCCC2N1O (stereo not drawn)	·	107*	·	·	·	·
CCN(CC)C(=O)c1ccc(NC(=O)c2cccc(C(F)(F)F)c2)cc1	3	0	-1	0	-14	10
COc1ccc(CCn2c(O)c(C=Nc3ccc(F)cc3)c(=O)[nH]c2=O)cc1OC	16*	·	0	0	-5	21
CC(C)C(=O)NC(Oc1ccccc1Cl)C(Cl)(Cl)Cl (stereo not drawn)	0	0	7	0	2	-14*
CN1C(=O)C(=Cc2coc3ccccc3c2=O)C(=O)N(C)C1=O	·	-7	36*	0	3	25
N#Cc1cccc(-c2ccc([C@H]3[C@H]4CN(C(=O)Cc5ccccc5)CCCCN4[C@H]3CO)cc2)c1	-2	·	0	-1	·	3
C[C@H]1C/C=C/[C@H]2[C@H](O)[C@H](C)[C@@](C)(O)[C@H]3[C@H](Cc4ccccc4)NC(=O)[C@]32[C@H](O)/C=C/[C@](C)(O)C1	·	-24	·	·	·	·
Cc1c(N=Nc2c(O)[nH]c(=O)[nH]c2=O)c(=O)n(-c2ccccc2)n1C	3	·	0	0	-12	24
CN(C)c1ccc(/C=C/[N+](=O)[O-])cc1	-4	·	0	0	0	-18*
CCN(CC)P(=O)(Oc1ccccc1)Oc1ccccc1	-6	·	0	0	4	-32*
CC(=O)N1C2CN(C)CC1C2c1ccc(Br)cc1 (stereo not drawn)	·	·	·	·	-3	-3
CC1(O)CCC2C3CCC4=CC(=O)CCC4=C3C=CC21C (stereo not drawn)	·	-1	0	43*	1	-18
CS(=O)(=O)N1C[C@@H]2C(c3ccc(Br)cc3)[C@H](C1)N2CC1CC1 (stereo partly drawn)	·	·	·	·	3	-4
CCOc1ccc(-c2cc(C)[n+](CCN3CCOCC3)c(-c3ccc(OCC)cc3)c2)cc1	-3	-74	0	0	-5	-53*
C/C(=C\c1ccc(N(C)C)cc1)[N+](=O)[O-]	0	12	·	0	·	-5
Cc1ccc2c(c1)C1CN(C)CCC1N2C(=O)c1cn(-c2ccccc2)nc1-c1ccccc1 (stereo not drawn)	2	·	-1	1.6*	-8	-27
CC(C)OP(=O)(OC(C)C)C(NCc1ccccc1)c1ccccc1 (stereo not drawn)	-9	·	1	0	-6	-20*
CN(C)CC(C(=O)Cc1ccccc1)c1ccccc1 (stereo not drawn)	-2	-11	0	0	32*	9
COC(=O)[C@@H]1[C@@H](CO)[C@@H]2Cn3c(ccc(/C=C/c4ccccc4)c3=O)[C@H]1N2C(=O)C1CC1	-103	-5	0	0	·	-7
COc1cc(/C=C/c2nc3ccccc3c(=O)n2-c2ccc(O)cc2)ccc1O	-3	117*	0	0	6	-1
SMILES	SIRT5 block	Statin myotox sup	E-sel inducer	FGF22 binding	FN deposition inh	rRNA inh HTS
C=C1[C@@H](C)[C@H]2[C@H](Cc3ccccc3)NC(=O)[C@]23OC(=O)/C=C/[C@H](O)CCC[C@@H](C)C/C=C/[C@H]3[C@@H]1O	4	-77	0	0	35*!	·
O=C1CNC[C@@H]2[C@H](c3ccc(Br)cc3)[C@@H](CO)N12	-4	·	0	0	0	3
O=C(O)[C@@H]1[C@@H](CO)[C@@H]2Cn3c(cccc3=O)[C@H]1N2C(=O)c1ccccc1	7	14	-1	0	·	1
O=C(Cc1ccccc1)NC(Oc1ccccc1Cl)C(Cl)(Cl)Cl (stereo not drawn)	·	15	·	·	·	·
CCOC(=O)[C@]12Cc3ccc(C)cc3[C@H]1N(C1CCCCC1)C(=O)c1ccccc12	-2	·	0	0	26	-29
CCN(CC)C(=O)c1ccc(NC(=O)COc2ccccc2F)cc1	21*	8	·	41	5	12
C=CCN1[C@@H]2CN(C(C)=O)C[C@H]1C2c1ccccc1 (stereo partly drawn)	·	·	·	·	-2	0
C/C=C/c1ccc([C@H]2[C@@H](CO)N3CCCCN(C(=O)Cc4ccncc4)C[C@@H]23)cc1	1	24	0	0	·	1
CCOC(=O)[C@]12Cc3c(cc(OC)c(OC)c3OC)[C@H]1N(C1CCCCC1)C(=O)c1ccccc12	20*	·	-2	0	·	-48
COc1ccc(NP(=O)(Oc2ccc(Cl)cc2)Oc2ccc(Cl)cc2)cc1OC	-3	9	·	42	-7	-6
Cc1cc(C=O)c(C)n1C(C)C	-1	·	·	43*	·	12
O=C(Cc1ccccc1)N1CC2(C1)[C@@H](c1ccccc1)[C@H](CO)N2Cc1cccc(F)c1	·	·	·	·	·	-5
CCOC(=O)c1c(C)n(CCN2CCN(C)CC2)c2ccc(OC)cc12	·	-66	·	·	·	·
CN1CCC(N(C)c2ncnc3ccc(Br)cc23)CC1	·	83*	·	·	·	·
COc1ccc(NP(=O)(Oc2cccc(C)c2)Oc2cccc(C)c2)cc1OC	1	21	3	0	7	-18*
CN1CCN(c2ccc(S(C)(=O)=O)cc2[N+](=O)[O-])CC1	0	·	-1	0	-4	3
COc1ccc(-n2nnnc2C(CCc2ccccc2)N2CCC3(CC2)C(=O)NCN3c2ccccc2)cc1 (stereo not drawn)	12	-19	1	0	-6	9
COC(=O)[C@@H]1[C@@H](CO)[C@@H]2Cn3c(ccc(-c4cccnc4)c3=O)[C@H]1N2S(=O)(=O)c1ccccc1F	-21	-3	0	0	·	0
C=CCn1c(O)c(C(C)=NCCCN(C)C)c(=O)[nH]c1=O	·	·	50*	0	5	19
COc1ccccc1CN1[C@H](CO)[C@H](c2ccccc2)C12CN(C(=O)Cc1ccccc1)C2	6	·	0	0	11	-13
Cc1ccc(OC(=O)N(C)C[C@@H]2OCc3ccccc3-c3c(n(C)c4ccccc34)C(=O)N([C@@H](C)CO)C[C@H]2C)cc1	8	·	-3	·	1	-2
